Only some compounds are listed: those with a hit (about 2.1% of all), similar ones and a draw of the others.
SR-BI uptake up: activators of SR-BI mediated DiI-HDL uptake, primary screen, ldlA[mSR-BI] CHO cells, DiI fluorescence. 3 h; 100 = double the neutral-control signal. activation, % at 12.5 µM. 320,000 tested, 0.096% active;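 active means mean replicate activation of at least 60% and every replicate at or above 60%; inconclusive means mean or all-replicate condition met, but not both; inactive means mean below 60% and not all replicates reaching 60%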;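 further: 0% = median plate neutral-control signal and 100% = twice that signal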
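System: LDL receptor-deficient CHO ldlA cells overexpressing murine SR-BI | Timing: 3 h uptake period with compound, 37 °C | Medium: HEPES-buffered (25 mM, pH 7.4) F12 plus 0.5% BSA | Dosing: Single-point compound dose | Signal: Bottom-read fluorescence, 550/595 nm | Read-out: Retained DiI signal reflecting DiI-HDL uptake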
SR-BI HDL uptake: inhibitors of SR-BI mediated HDL lipid uptake, primary screen, ldlA[mSR-BI] cells, fluorescence, single point; ldlA[mSR-BI] CHO cells, DiI-HDL uptake fluorescence, 3 h; inhibition, % at 12.5 µM; 320,000 tested, 0.96% active; AID 488896, 2010;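 active means mean replicate inhibition of at least 70% and a set share of replicates each scoring 70 or more; inconclusive means meets just one of the two criteria; inactive means fails both criteria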;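 further: 0% = median of neutral control wells and 100% = median of positive control wells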
Target sequence (Q61009 whole entry, looked up): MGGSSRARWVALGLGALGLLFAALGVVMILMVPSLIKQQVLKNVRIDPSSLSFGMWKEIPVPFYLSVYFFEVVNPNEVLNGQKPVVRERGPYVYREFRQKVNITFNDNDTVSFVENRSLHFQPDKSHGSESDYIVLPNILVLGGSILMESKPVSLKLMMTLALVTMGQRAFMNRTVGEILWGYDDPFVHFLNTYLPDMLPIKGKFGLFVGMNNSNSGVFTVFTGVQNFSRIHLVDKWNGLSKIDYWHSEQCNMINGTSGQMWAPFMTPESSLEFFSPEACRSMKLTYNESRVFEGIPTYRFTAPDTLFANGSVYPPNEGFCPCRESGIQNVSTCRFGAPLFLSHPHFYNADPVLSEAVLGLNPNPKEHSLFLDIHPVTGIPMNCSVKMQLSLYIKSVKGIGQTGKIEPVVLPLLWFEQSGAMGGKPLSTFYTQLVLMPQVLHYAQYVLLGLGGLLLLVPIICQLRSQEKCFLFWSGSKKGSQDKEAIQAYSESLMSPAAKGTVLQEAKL
CAL PDZ FP-1: CAL PDZ peptide-binding inhibitors, primary screen, biochemical, fluorescence polarization, Cer-tagged CAL PDZ, HTS; Golgi-associated PDZ and coiled-coil motif-containing protein (Homo sapiens), Q9HD26; purified CAL PDZ, TMR-peptide fluorescence polarization, 1 h; inhibition, % at 20 µM; 330,000 tested, 0.02% active; AID 504414, 2011;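 active means highest replicate inhibition of at least 40%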;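 further: plate controls were DMSO neutral control wells for no effect and unlabeled competitor peptide control wells for full effect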
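Control set: unlabelled peptide and DMSO controls / Material: purified CerCALP PDZ construct / Timing: 1 h incubation at room temperature before polarization reading / Doses: 20 µM, one dose / Detection: fluorescence polarization (mP)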
ARNT-TACC3 inh: disruptors of ARNT/TACC3 protein interaction, primary screen, biochemical, AlphaScreen, single concentration; Transforming acidic coiled-coil-containing protein 3 (Homo sapiens), Q9Y6A5; AlphaScreen His-ARNT PAS-B/GST-TACC3 binding, luminescence; TACC3 fragment carries E629A point mutation; inhibition, % at 9.99 µM; 390,000 tested, 0.66% active; AID 623870, 2012;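 active means mean inhibition of replicates at least 50% and at least half of replicates each reaching 50%; inconclusive means half or more replicates reach 50% but mean below 50%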;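 further: 0% = complete ARNT plus TACC3 wells and 100% = ARNT alone without TACC3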
CAL PDZ FP-2: untagged CAL PDZ binding inhibitors, primary screen, biochemical, fluorescence polarization, HTS | purified CAL PDZ, TMR-peptide fluorescence polarization, 1 h | inhibition, % at 24.9 µM | 300,000 tested, 0.92% active | AID 602252, 2012;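 active means mean inhibition of at least 30% with at least half of replicates also reaching 30%; inconclusive means no clear call, values can overlap the other calls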;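 further: 0% = DMSO neutral control and 100% = excess unlabeled competitor peptide PRC23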
miR-122 sensor: miR-122 Renilla sensor signal increase in Huh7, primary screen, miR-122 inhibitor project, cell-based, single point, plate reader; activation (reporter increase), % at 12.5 µM; Huh7 miR-122 Renilla luciferase sensor, 48 h; neutral wells = 0, positive control = 100; AID 602342, 2012; 340,000 tested, 0.3% active;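 active means mean replicate activation score at least 90 and every replicate individually at or above 90; inconclusive means only one of the two criteria met; inactive means neither criterion met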;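 further: higher luciferase means less miR-122 activity so hits act as miR-122 inhibitors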
DiI quencher: counter-screen for SR-BI lipid transfer inhibitors: DiI fluorescence quenchers; 470 tested, 20% active; AC50, µM (titrated, usually from 35 µM), for the others: top-dose activity change, negative = quenching; cell-free DiI-HDL fluorescence quenching, 30 min; shares compounds with SR-BI HDL uptake; AID 540326;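 active means quenching, a falling signal, with AC50 below a set limit tied to the top valid dose, actives reach about 32 µM in these data; inconclusive means no clear call, values can overlap the other calls; inactive means rising signal, and the rest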
An asterisk follows results filed as active; ? = inconclusive; / = no result given; [ ] = another dose, or the depositor's remark.

SMILES	SR-BI uptake up	SR-BI HDL uptake	CAL PDZ FP-1	ARNT-TACC3 inh	CAL PDZ FP-2	miR-122 sensor	others
O=C1Cc2ccccc2N1c1ccccc1	25	-25	-1	-1	-5	15
O=C(NCCn1cc(SCC(=O)N2CCOCC2)c2ccccc21)c1c(F)cccc1F	13	-13	-1	-2	1	0	DiI quencher=-3%
CC(=O)Nc1cccc(NC(=O)c2ccc3c(c2)CCN3S(=O)(=O)c2ccccc2)c1	-72	?	-2	10	6	14	DiI quencher=0%
CO[C@@H](CN(C)C(=O)c1ccccc1F)[C@@H](C)CN([C@@H](C)CO)S(=O)(=O)c1ccc(Cl)cc1	/	/	/	-1	/	/
COC(=O)c1[nH]c2c(c1C)C(=O)CC(c1cccs1)C2 (stereo not drawn)	-82	82*	-1	-12	6	51	DiI quencher=-6%
CCCCCCCCOC(=O)CCc1c(C)[nH]c(=S)[nH]c1=O	-80	80*	1	-6	-3	-3	DiI quencher=-2%
CCN1CCN(c2ccc(S(=O)(=O)N3CCCCC3)cc2NC(=O)/C=C/c2cc(OC)ccc2OC)CC1	14	-14	-2	0	-1	-6
O=C(C[C@H]1CC[C@H]2[C@@H](COC[C@@H](O)CN2Cc2cc(F)ccc2F)O1)NCc1ccc(F)cc1	/	/	/	-3	/	-3[16.7 µM]
Cc1cc(C(=O)C(C)OC(=O)C2=NNC(=O)CC2)c(C)n1-c1ccc(OC(F)F)cc1 (stereo not drawn)	-82	82*	1	3	-3	-3	DiI quencher=-2%
Cc1cc(C(=O)Nc2cccc3c2O[C@@H](CN(C)S(=O)(=O)c2ccccc2)[C@H](C)CN([C@H](C)CO)C3=O)n(C)n1	/	/	/	-4	/	-6[16.7 µM]
COc1cc(OC)cc(C(=O)N[C@H](C(=O)Nc2nc(-c3ccc(F)c(F)c3)cs2)C(C)C)c1	-84	84*	0	3	1	7	DiI quencher=2%
Cc1cccc(N2CCN(C(=O)COc3ccc4c(C)cc(=O)oc4c3C)CC2)c1C	-71	?	-4	-3	-3	4	DiI quencher=4%
C=CCOc1ccc2ccccc2c1/C=N/O	15	-15	-2	1	-5	-3
O=C(C[C@H]1C/C=C\CCC(=O)OC[C@H]2CCCN2C1=O)NCCO	11	-11	0	28	0	2	DiI quencher=2%
Cn1c(C(=O)N2CCN(Cc3ccc4c(c3)OCO4)CC2)cc2sccc21	18	-18	-3	18	/	-4
CCOc1ccccc1/C=C/c1onc(C)c1S(=O)(=O)N1CCC(C(=O)NC(C)(C)C)CC1	-84	84*	-3	0	-3	/	DiI quencher=4%
CC1CCc2c(sc(Nc3nc4c(F)cccc4s3)c2C(N)=O)C1 (stereo not drawn)	-80	80*	-1	-4	-3	/	DiI quencher=3.3µM*
COCC#Cc1cnc2c(c1)C(=O)N([C@@H](C)CO)C[C@H](C)[C@@H](CN(C)C(=O)c1ccc3c(c1)OCO3)O2	/	/	/	-2	/	-11[16.7 µM]
COCCN(Cc1cn(C)nc1-c1ccc(Oc2ccccc2)cc1)C(C)C	-82	82*	-1	-5	/	-3	DiI quencher=-4%
Cc1sc(NC(=O)c2cccc([N+](=O)[O-])c2)c(C(N)=O)c1-c1ccc(C(C)(C)C)cc1	-77	77*	0	1	-5	-2	DiI quencher=-5%
CCC(=O)Nc1ccc(Cl)c(NC(=O)c2cccc(OC)c2)c1	-80	80*	-2	/	-10	1	DiI quencher=2%
O=C(c1cc2nc(-c3ccco3)cc(C(F)(F)F)n2n1)N1CCCCCC1	-8	8	0	-1	1	-1
C[C@@H]1CN([C@@H](C)CO)C(=O)c2cc(C#CC3CC3)cnc2O[C@H]1CN(C)Cc1ccccc1C(=O)O	/	/	/	-2	/	7[16.7 µM]
Cc1cccc(C(=O)NNC(=O)c2ccc(NS(=O)(=O)c3cccs3)cc2)c1C	-23	23	0	-2	0	-1
